A short description of data set [1]: Increase in neuronal survival in embryonic chick dorsal root ganglion sensory neurons assessed as normalized neuronal survival response equivalent to 20% for BDNF after 48 hrs. In kind it is functional, Gallus gallus, DRG neuron. Put shortly: (§1)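 Primary embryonic chick DRG sensory neuron cultures. Peptides tested in log10 increments, with surviving neurons counted after 48 h. Triplicate well counts averaged and normalised between BDNF positive (100%) and negative (0%) controls. Data given as mean ± SEM, n = 3–4. pEC20BDNF is the negative log10 of the concentration giving 20% of the BDNF survival response.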

The subject of another data set is Plasma. The data set is described as follows: (§2) Stability in mouse plasma assessed as degradation. In kind it is ADME, cell-free. Put shortly: (§3)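 Peptide (0.2 mg) incubated at 37 °C in single-mouse plasma diluted 50% in PBS, sampled over 24 h. Each aliquot put on ice, treated with lysine (1000 equiv) to displace protein binding, then MeCN to precipitate proteins, centrifuged at 4 °C and diluted for HPLC. Peak areas taken as ratio to 4-isopropylbenzyl alcohol internal standard, as % of t = 0; three experiments.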

Data set [2] in a line: Increase in neuronal survival in embryonic chick dorsal root ganglion sensory neurons at 10 uM to 0.1 nM after 48 hrs relative to BDNF.
The nature of data set [3]: Apparent permeability across apical to basolateral side in human Caco-2 cells at 200 uM after 150 mins. The format is ADME, cell-based. The procedure, abridged:
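Caco-2 cells (passage 82–96) grown 24–25 days on polycarbonate Transwell supports (0.45 µm pore, 1.13 cm²). Basolateral samples taken every 30 min for 150 min with buffer replacement. Samples acetylated, lyophilised, redissolved in 2% TFA and centrifuged; bis-acetylated peptide quantified by LCMS. Papp given as mean ± SEM from 3–4 monolayers.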
(Caco-2 cells form a polarised layer with tight junctions and transporters.)

A short description of data set [4]: Increase in neuronal survival in embryonic chick dorsal root ganglion sensory neurons at 10 uM to 0.1 nM after 48 hrs relative to BDNF. In kind it is functional, Gallus gallus, DRG neuron. The following applies: in the assay text read “at 100 uM” for “at 10 uM to 0.1 nM”. The procedure, abridged:
as §1

Data set [5] is described as follows: Stability in mouse plasma assessed as half life at 0.2 mg. The format is ADME, cell-free. The procedure, abridged:
as §3

Data set [6] can be described thus: Increase in neuronal survival in embryonic chick dorsal root ganglion sensory neurons at 10 uM to 10 nM after 48 hrs relative to BDNF. In kind it is functional, Gallus gallus, DRG neuron. The procedure, abridged: as §1
Data set [7] can be described thus: Increase in neuronal survival in embryonic chick dorsal root ganglion sensory neurons at 0.1 uM after 48 hrs relative to BDNF. The format is functional, Gallus gallus, DRG neuron. The following applies: in the assay text read “0.01 uM” for “0.1 uM”. Put shortly: as §1
Data set [8] in a line: as §2. The format is ADME, cell-free. Conditions: read-out: Activity. The procedure, abridged: as §3

Each structure is given as a SMILES string.

For the molecule `C[C@@H]1NC(=O)[C@H]2CCCN2C(=O)[C@H](CCCNC(=N)N)NC(=O)[C@H](CCCCN)NC(=O)[C@H](CCCCN)NC1=O`, the Activity is reported as 7.3 in data set [1], “Stable” in the data set on Plasma, 37.3% in [2] and 67.7% in data set [4]. Moreover, the Papp A→B – broadly, how fast a substance crosses the layer from the apical side – at 2.5 h, 200 µM in data set [3] came out at 0.642 ×10⁻⁶ cm/s. Also, the half-life (usually the time in which the quantity being followed falls by half) in data set [5] is over 24 h.
As to `CCCCC(=O)NCCCC[C@@H]1NC(=O)[C@H]2CCCN2C(=O)[C@H](CCCNC(=N)N)NC(=O)[C@H](CCCCN)NC(=O)[C@H](CCCCN)NC1=O`, the Activity came to 7.7 in data set [1] and 39.4% in [6]. Moreover, in data set [3], the Papp A→B at 2.5 h, 200 µM amounted to 0.929 ×10⁻⁶ cm/s.
As to `CCCCCCCCCCCCCCCC(=O)NCCCC[C@@H]1NC(=O)[C@H]2CCCN2C(=O)[C@H](CCCNC(=N)N)NC(=O)[C@H](CCCCN)NC(=O)[C@H](CCCCN)NC1=O`, the Activity in [1] came to 9.1; in data set [6] it was 49.4%; in [7], 28.4%.
`CCCCCCCC(=O)NCCCC[C@@H]1NC(=O)[C@H]2CCCN2C(=O)[C@H](CCCNC(=N)N)NC(=O)[C@H](CCCCN)NC(=O)[C@H](CCCCN)NC1=O`: the Activity in [1] is given as 7.5; in data set [6], 38.7%. Besides, in [8], the metabolised came to 20%. The Papp A→B at 2.5 h, 200 µM in [3] was 0.922 ×10⁻⁶ cm/s. Further, the half-life in data set [5] is over 24 h.
Take `CCCC[C@@H]1NC(=O)[C@H]2CCCN2C(=O)[C@H](CCCNC(=N)N)NC(=O)[C@H](CCCCN)NC(=O)[C@H](CCCCN)NC1=O`: the Activity in data set [1] is 6.2; in data set [6], 36.2%. In addition, in data set [3], the Papp A→B at 2.5 h, 200 µM came to 0.288 ×10⁻⁶ cm/s.
On to `N=C(N)NCCC[C@@H]1NC(=O)[C@H](CCCCN)NC(=O)[C@H](CCCCN)NC(=O)[C@H](CCCCN)NC(=O)[C@H]2CCCN2C1=O`, for which the Activity in [1] was 7.5; in [6], 60.9%.
Taken in the same sequence, the figures for `N=C(N)NCCC[C@@H]1NC(=O)[C@H](CCCCN)NC(=O)[C@H](CCCCN)NC(=O)[C@H](Cc2ccccc2)NC(=O)[C@H]2CCCN2C1=O` were 5.3 and 21.8%.

These data come from ChEMBL document CHEMBL1154000, “Modified low molecular weight cyclic peptides as mimetics of BDNF with improved potency, proteolytic stability and transmembrane passage in vitro” (Bioorg Med Chem, 2009).
